Each structure is given as a SMILES string. Activity calls are given as the source filed them. The rule behind the calls is not given here.

The species entered for assay [1] is Homo sapiens. The assay is described as follows: Potentiation of recombinant purinergic receptor (unknown origin).
The target of assay [2] is T1, Glutamate NMDA receptor; Grin1/Grin2c (Rattus norvegicus) (UniProt P35439+Q00961). The assay is described as follows: Potentiation of rat recombinant GluN1/GluN2C expressed in Xenopus laevis oocytes assessed as increase in glutamate/glycine-induced current response at 100 uM by two-electrode voltage clamp technique relative to control. In kind it is cell-based. The procedure, abridged: (§1)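 Two-electrode voltage clamp at −40 mV on Xenopus oocytes coexpressing GluN1 with GluN2A, 2B, 2C or 2D. […] Compounds came from 20 mM DMSO stocks, with 0.05–0.5% final DMSO. Some GluN2A oocytes were injected with K-BAPTA to limit current run-up. Recording solution was pH 7.4, 23 °C.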
A general note: Two-electrode voltage clamp holds a large cell at a set potential and records current.

Assay [3] is filed under the species Homo sapiens. The assay can be described thus: Potentiation of recombinant GABA receptor (unknown origin).
The target in assay [4] is T1, Glutamate NMDA receptor; Grin1/Grin2c (Rattus norvegicus). The assay can be described thus: Potentiation of rat recombinant GluN1/GluN2C expressed in Xenopus laevis oocytes assessed as glycine-induced current response at 68 uM by two-electrode voltage clamp technique. In kind it is cell-based.
Assay [5] shares this target. The assay can be described thus: Effect on rat recombinant GluN1/GluN2C expressed in Xenopus laevis oocytes assessed as reversal potential of glycine/glutamate-induced current response (reference value: -5.1 +/- 0.8 mV). In kind it is cell-based. An outline of the steps:
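Reversal potential of GluN1/GluN2C currents in cRNA-injected Xenopus oocytes by two-electrode voltage clamp. […] Recording solution was Ba²⁺-containing HEPES saline, pH 7.4, 23 °C.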

For assay [6] the target is unchanged. The assay can be described thus: Agonist activity at rat recombinant GluN1/GluN2C expressed in Xenopus laevis oocytes by two-electrode voltage clamp technique relative to control. In kind it is cell-based.
The species named for assay [7] is Homo sapiens. The assay can be described thus: Potentiation of recombinant kainate receptor (unknown origin).
In assay [8] the target is T1, Glutamate NMDA receptor; Grin1/Grin2c (Rattus norvegicus). The assay is described as follows: Potentiation of rat recombinant GluN1/GluN2C expressed in Xenopus laevis oocytes assessed as increase in glutamate/glycine-induced current response at 30 uM by two-electrode voltage clamp technique relative to control. In kind it is cell-based. The procedure, abridged: as §1

The species entered for assay [9] is Homo sapiens. The assay is described as follows: Potentiation of recombinant glycine receptor (unknown origin).
The target in assay [10] is Glutamate receptor 1 (Rattus norvegicus) (UniProt P19490). The assay can be described thus: Potentiation of recombinant homomeric GluA1 AMPA receptor (rat) at 30 uM relative to control.
Sequence of Glutamate receptor 1 (Rattus norvegicus) (P19490 whole entry, looked up): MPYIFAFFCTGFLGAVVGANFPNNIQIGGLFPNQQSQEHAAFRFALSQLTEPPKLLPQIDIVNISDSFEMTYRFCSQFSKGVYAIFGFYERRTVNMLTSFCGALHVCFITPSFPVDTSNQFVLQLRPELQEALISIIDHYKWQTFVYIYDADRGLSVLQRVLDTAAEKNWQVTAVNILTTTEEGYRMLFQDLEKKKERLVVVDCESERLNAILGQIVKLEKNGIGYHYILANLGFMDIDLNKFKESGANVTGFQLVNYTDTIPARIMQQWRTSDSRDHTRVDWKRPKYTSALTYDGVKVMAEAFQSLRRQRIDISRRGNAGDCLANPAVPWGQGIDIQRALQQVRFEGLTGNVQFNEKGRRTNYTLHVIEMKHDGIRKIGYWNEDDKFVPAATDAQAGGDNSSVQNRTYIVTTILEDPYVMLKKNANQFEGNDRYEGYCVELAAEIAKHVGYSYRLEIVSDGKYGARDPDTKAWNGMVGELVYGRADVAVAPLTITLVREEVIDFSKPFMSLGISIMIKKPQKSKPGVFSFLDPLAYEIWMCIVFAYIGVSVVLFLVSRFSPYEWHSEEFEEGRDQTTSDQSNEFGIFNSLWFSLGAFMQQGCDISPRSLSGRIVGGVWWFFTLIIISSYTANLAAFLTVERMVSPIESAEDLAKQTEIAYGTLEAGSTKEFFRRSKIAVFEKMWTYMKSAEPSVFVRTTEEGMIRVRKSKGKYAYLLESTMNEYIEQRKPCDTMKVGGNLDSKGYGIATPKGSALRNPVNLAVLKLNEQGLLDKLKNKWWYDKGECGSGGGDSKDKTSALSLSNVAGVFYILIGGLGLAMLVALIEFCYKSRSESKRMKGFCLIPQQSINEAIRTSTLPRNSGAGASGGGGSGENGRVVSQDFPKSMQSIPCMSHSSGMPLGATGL
Assay [11] concerns the target T1, Glutamate NMDA receptor; Grin1/Grin2c (Rattus norvegicus). The assay is described as follows: Potentiation of rat recombinant GluN1/GluN2C expressed in Xenopus laevis oocytes assessed as glutamate-induced current response at 68 uM by two-electrode voltage clamp technique. In kind it is cell-based.
For assay [12], the species on record is Homo sapiens. The assay is described as follows: Potentiation of recombinant nicotinic receptor (unknown origin).
Assay [13] deals with T1, Glutamate NMDA receptor; Grin1/Grin2c (Rattus norvegicus). The assay can be described thus: Potentiation of rat recombinant GluN1/GluN2C expressed in Xenopus laevis oocytes assessed as glutamte/glycine-induced current response at 20 uM at -40 mV. In kind it is cell-based.
For assay [14] the target is unchanged. The assay can be described thus: Potentiation of rat recombinant GluN1/GluN2C expressed in Xenopus laevis oocytes assessed as glutamte/glycine-induced current response at 20 uM at 30 mV. The format is cell-based.
For assay [15], the species on record is Homo sapiens. The assay can be described thus: Potentiation of recombinant serotonin receptor (unknown origin).
The target of assay [16] is Glutamate receptor ionotropic, kainate 2 (Rattus norvegicus) (UniProt P42260). The assay is described as follows: Potentiation of recombinant homomeric GluK2 receptor (rat) at 120 uM relative to control.
Sequence of Glutamate receptor ionotropic, kainate 2 (Rattus norvegicus) (P42260 whole entry, looked up): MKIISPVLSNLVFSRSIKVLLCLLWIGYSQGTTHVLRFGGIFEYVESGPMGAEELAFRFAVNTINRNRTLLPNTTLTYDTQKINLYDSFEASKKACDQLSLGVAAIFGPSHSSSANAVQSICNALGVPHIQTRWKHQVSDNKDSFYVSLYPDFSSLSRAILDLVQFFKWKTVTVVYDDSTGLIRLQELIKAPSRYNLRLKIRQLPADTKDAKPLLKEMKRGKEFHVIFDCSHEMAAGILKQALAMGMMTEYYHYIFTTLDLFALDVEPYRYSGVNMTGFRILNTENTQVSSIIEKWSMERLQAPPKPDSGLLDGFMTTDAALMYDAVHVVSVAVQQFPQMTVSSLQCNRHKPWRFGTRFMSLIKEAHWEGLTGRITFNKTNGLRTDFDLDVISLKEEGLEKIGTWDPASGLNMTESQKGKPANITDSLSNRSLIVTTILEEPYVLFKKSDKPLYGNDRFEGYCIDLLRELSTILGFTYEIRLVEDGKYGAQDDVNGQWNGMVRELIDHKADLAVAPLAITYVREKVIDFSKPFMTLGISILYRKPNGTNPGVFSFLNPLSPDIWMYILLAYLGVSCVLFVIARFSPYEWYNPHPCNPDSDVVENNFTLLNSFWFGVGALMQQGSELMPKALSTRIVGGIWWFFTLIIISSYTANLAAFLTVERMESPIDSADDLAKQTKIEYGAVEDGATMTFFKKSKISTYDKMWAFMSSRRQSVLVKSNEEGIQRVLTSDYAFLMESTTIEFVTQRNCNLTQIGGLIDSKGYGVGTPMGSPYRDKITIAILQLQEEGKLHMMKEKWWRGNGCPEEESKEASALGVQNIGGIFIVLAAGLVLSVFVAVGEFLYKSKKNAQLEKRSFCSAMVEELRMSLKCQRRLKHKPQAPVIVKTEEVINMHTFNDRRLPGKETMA
Assay [17] addresses T2, Ionotropic glutamate receptor NMDA 1/2D (Rattus norvegicus) (UniProt P35439+Q62645). The assay can be described thus: Potentiation of rat recombinant GluN1/GluN2D expressed in Xenopus laevis oocytes assessed as increase in glutamate/glycine-induced current response at 30 uM by two-electrode voltage clamp technique relative to control. In kind it is cell-based. The procedure, abridged: as §1

Assay [18] has as its target T3, Glutamate NMDA receptor; Grin1/Grin2a (Rattus norvegicus) (UniProt P35439+Q00959). The assay is described as follows: Potentiation of rat recombinant GluN1/GluN2A expressed in Xenopus laevis oocytes assessed as increase in glutamate/glycine-induced current response at 30 uM by two-electrode voltage clamp technique relative to control. The format is cell-based. An outline of the steps: as §1

The target in assay [19] is T4, Glutamate NMDA receptor; Grin1/Grin2b (Rattus norvegicus) (UniProt P35439+Q00960). The assay can be described thus: Potentiation of rat recombinant GluN1/GluN2B expressed in Xenopus laevis oocytes assessed as increase in glutamate/glycine-induced current response at 30 uM by two-electrode voltage clamp technique relative to control. In kind it is cell-based. The procedure, abridged: as §1

The target in assay [20] is Glutamate NMDA receptor; Grin1/Grin2c (Rattus norvegicus, UniProt P35439+Q00961). The assay can be described thus: Potentiation of rat recombinant GluN1/GluN2C expressed in Xenopus laevis oocytes assessed as increase in glutamate/glycine-induced current response by two-electrode voltage clamp technique relative to control. The format is cell-based.
Assay [21] deals with T4, Glutamate NMDA receptor; Grin1/Grin2b (Rattus norvegicus). The assay is described as follows: Activity at rat recombinant GluN1/GluN2B expressed in Xenopus laevis oocytes assessed as current response at 100 uM relative to control.
For assay [22], the target named is T2, Ionotropic glutamate receptor NMDA 1/2D (Rattus norvegicus). The assay is described as follows: Activity at rat recombinant GluN1/GluN2D expressed in Xenopus laevis oocytes assessed as current response at 100 uM relative to control.
In assay [23] the target is T3, Glutamate NMDA receptor; Grin1/Grin2a (Rattus norvegicus). The assay can be described thus: Activity at rat recombinant GluN1/GluN2A expressed in Xenopus laevis oocytes assessed as current response at 100 uM relative to control.
Assay [24] has as its target Ionotropic glutamate receptor NMDA 1/2D (Rattus norvegicus, UniProt P35439+Q62645). The assay can be described thus: Inhibition of rat recombinant GluN1/GluN2D expressed in Xenopus laevis oocytes assessed as reduction in current response. The format is cell-based.
For assay [25], the target named is Glutamate NMDA receptor; Grin1/Grin2b (Rattus norvegicus, UniProt P35439+Q00960). The assay is described as follows: Inhibition of rat recombinant GluN1/GluN2B expressed in Xenopus laevis oocytes assessed as reduction in current response. In kind it is cell-based.
In assay [26] the target is Glutamate NMDA receptor; Grin1/Grin2a (Rattus norvegicus, UniProt P35439+Q00959). The assay can be described thus: Inhibition of rat recombinant GluN1/GluN2A expressed in Xenopus laevis oocytes assessed as reduction in current response. In kind it is cell-based.

Regarding `COC(=O)c1ccc(C2C(C(C)=O)=C(O)C(=O)N2CCc2c[nH]c3ccccc23)cc1` (stereo not drawn), the outcome (in the assay listed under Homo sapiens [1]; in the assay listed under Homo sapiens [3]; in assay [4]; in assay [6]; in the assay filed under Homo sapiens [7]; in the assay filed under Homo sapiens [9]) was inactive. The result (in assay [11]; in the assay listed under Homo sapiens [12]; in the assay listed under Homo sapiens [15]) was inactive. The max activation stood at 238% in assay [2] and 275% in assay [8]. The Activity in assay [5] was -5 mV; in assay [8], 196%; in assay [10] it was 97%; in [13], 202%; in assay [14] it was 180%; in [16], 95%.

In general, EC50 refers to the concentration giving half of the maximal effect. For the molecule `COC(=O)c1ccc(C2C(C(=O)C(C)C)=C(O)C(=O)N2CCc2c[nH]c3ccccc23)cc1` (stereo not drawn), the max activation in assay [2] worked out at 119%. In addition, the Activity worked out at 89% in assay [17], 95% in assay [18] and 87% in assay [19]. The EC50 in [20] was 61 µM.

As a reminder, the residual activity is what remains of the control signal, in per cent. With `COC(=O)c1ccc(C2C(C(=O)c3cccc(O)c3)=C(O)C(=O)N2CCc2c[nH]c3ccccc23)cc1` (stereo not drawn), the figures for the residual activity in assay [21], in assay [22] and in assay [23] were 42%, 48% and 76%, respectively. Also, the Activity was 69% in [17], 89% in assay [18], 65% in assay [19] and 169% in assay [8]. Besides, in assay [8], the max activation was 176%. For the same molecule, the EC50 in assay [20] turned out to be 7 µM.

In general, IC50 refers to the point on the concentration scale where inhibition reaches its midpoint. As for `COC(=O)c1ccc(C2C(C(=O)c3ccncc3)=C(O)C(=O)N2CCc2cccc3ccccc23)cc1` (stereo not drawn), the IC50 in [24] is 5.7 µM; in assay [25], 7.2 µM; in assay [26] it was 18 µM. Also, the Activity in assay [17] was found to be 18%; in assay [18], 44%; in assay [19] it was 20%; in [8], 34%.

For `COC(=O)c1ccc(C2C(C(=O)c3ccncc3)=C(O)C(=O)N2CCc2c[nH]c3ccccc23)cc1` (stereo not drawn), the Activity in [17] is 84%; in assay [18], 92%; in [19], 87%; in assay [8] it was 186%. For the same molecule, in assay [8], the max activation came out at 196%. For the same molecule, in [20], the EC50 came out at 8.9 µM.

For the molecule `COC(=O)c1ccc(C2C(C(=O)c3cccnc3)=C(O)C(=O)N2CCc2c[nH]c3cc(C)ccc23)cc1` (stereo not drawn), the Activity in [17] stood at 86%; in assay [18], 103%; in assay [19], 82%; in assay [8], 219%. Further, the max activation in assay [8] worked out at 218%. In [20], the EC50 is 4.3 µM.

Take `COC(=O)c1ccc(C2C(C(C)=O)=C(OC(C)=O)C(=O)N2CCc2c[nH]c3ccccc23)cc1` (stereo not drawn): the Activity in assay [17] was 92%; in assay [18] it was 95%; in [19], 90%; in [8] it was 120%. Further, the max activation in assay [8] stood at 173%. Besides, the half-maximal effective concentration (EC50) in assay [20] was 52 µM.

In the case of `COC(=O)c1ccc(C2C(C(=O)c3cccnc3)=C(O)C(=O)N2CCc2c[nH]c3ccccc23)cc1` (stereo not drawn), the Activity came to 78% in [17], 97% in assay [18], 76% in [19] and 180% in assay [8]. Besides, the max activation in assay [8] was found to be 201%. Also, in assay [20], the concentration giving a half-maximal response (EC50) came out at 12 µM.

As to `COC(=O)c1ccc(C2C(C(C)=O)=C(O)C(=O)N2CCc2c[nH]c3ccccc23)c(Cl)c1` (stereo not drawn), the Activity in assay [17] amounted to 90%; in assay [18], 103%; in assay [19] it was 87%; in assay [8], 139%. Moreover, the max activation in [8] is 191%. In addition, the EC50 in assay [20] amounted to 36 µM.

The values are drawn from ChEMBL document CHEMBL3232993, “Design, synthesis, and structure-activity relationship of a novel series of GluN2C-selective potentiators” (J Med Chem, 2014).
